According to ChEMBL document CHEMBL4270598, “Synthesis and discovery of a drug candidate for treatment of idiopathic pulmonary fibrosis through inhibition of TGF-β1 pathway” (Eur J Med Chem, 2018):
Values belong to the compound of their own block, whether it stands above or below them. Active and inactive are the calls of the source. The rule behind the calls is not given here.

What was measured:
[1] = target: T1, Transforming growth factor beta-1 proprotein/Mothers against decapentaplegic homolog 3 (Mus musculus) (UniProt P04202+Q8BUN5); assay: Inhibition of TGF-beta1/smad3 signaling pathway in mouse NIH/3T3 cells at 10 uM after 18 hrs by CAGA-luciferase reporter gene assay relative to control; assay type: cell-based
T1 sequence (P04202 279-390 limits assumed): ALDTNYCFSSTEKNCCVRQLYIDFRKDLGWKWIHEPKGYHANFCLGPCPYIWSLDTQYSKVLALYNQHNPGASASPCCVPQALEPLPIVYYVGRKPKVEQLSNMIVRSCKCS
T1 sequence (Q8BUN5 2-425 partner limits assumed): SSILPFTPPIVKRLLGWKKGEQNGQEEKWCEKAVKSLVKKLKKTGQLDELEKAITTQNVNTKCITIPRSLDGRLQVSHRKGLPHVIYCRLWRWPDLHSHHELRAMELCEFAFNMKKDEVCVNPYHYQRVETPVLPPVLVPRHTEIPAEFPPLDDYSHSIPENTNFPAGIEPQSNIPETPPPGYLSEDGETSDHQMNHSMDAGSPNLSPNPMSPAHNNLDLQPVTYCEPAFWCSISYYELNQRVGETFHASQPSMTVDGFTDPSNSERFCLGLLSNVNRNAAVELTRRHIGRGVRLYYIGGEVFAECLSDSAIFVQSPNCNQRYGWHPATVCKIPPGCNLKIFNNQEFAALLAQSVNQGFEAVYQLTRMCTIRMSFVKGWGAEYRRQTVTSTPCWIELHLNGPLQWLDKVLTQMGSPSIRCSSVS
How it was run: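 CAGA12-luciferase stably transfected NIH3T3 cells plated overnight. Treated with TGF-β1 (5 ng/mL) with or without compound at 10 µM in DMEM containing 0.1% FBS for 18 h. Lysate luminescence integrated over the first 20 s. Inhibition ratio calculated from TGF-β1-stimulated signal of treated versus control wells; mean of three independent experiments.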

[2] = target: Transforming growth factor beta-1 proprotein (Mus musculus) (UniProt P04202); assay: Inhibition of TGF-beta1 in mouse Mlg cells assessed as reduction in alpha-SMA mRNA expression level at 10 uM after 24 hrs by qRT-PCR method; assay type: cell-based
Chain of Transforming growth factor beta-1 proprotein (Mus musculus) (P04202 whole entry): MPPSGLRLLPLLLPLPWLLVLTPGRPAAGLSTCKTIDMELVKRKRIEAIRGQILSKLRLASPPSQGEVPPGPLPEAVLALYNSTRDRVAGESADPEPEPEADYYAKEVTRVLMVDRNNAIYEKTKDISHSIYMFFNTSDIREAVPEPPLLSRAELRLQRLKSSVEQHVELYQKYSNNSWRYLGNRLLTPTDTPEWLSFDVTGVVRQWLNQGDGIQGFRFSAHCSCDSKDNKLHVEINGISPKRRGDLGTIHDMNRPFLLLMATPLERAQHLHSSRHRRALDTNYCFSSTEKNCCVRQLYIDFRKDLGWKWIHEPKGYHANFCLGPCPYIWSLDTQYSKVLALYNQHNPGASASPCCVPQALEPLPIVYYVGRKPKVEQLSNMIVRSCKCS
How it was run: (§1)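 Mlg lung fibroblasts treated with or without TGF-β1 (5 ng/mL) plus compound at 10 µM for 24 h. α-SMA, Col1a1 and Fn1 mRNA measured by real-time PCR with β-actin reference primers. n=3.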

[3] = target: Transforming growth factor beta-1 proprotein (Mus musculus) (UniProt P04202); assay: Inhibition of TGF-beta1 in mouse Mlg cells assessed as reduction in fibronectin mRNA expression level at 10 uM after 24 hrs by qRT-PCR method; assay type: cell-based; how it was run: as §1
[4] = target: Transforming growth factor beta-1 proprotein (Mus musculus) (UniProt P04202); assay: Inhibition of TGF-beta1 in mouse Mlg cells assessed as reduction in cell migration at 10 uM after 24 hrs by wound healing based light microscopy
How it was run: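 Confluent Mlg monolayers scratched to a 100-µm wound. Cells then cultured in serum-free medium with or without TGF-β1 (5 ng/mL) and compound at 10 µM. Light-microscope images taken at 0, 12 and 24 h; wound area expressed relative to the initial scratch.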

[5] = target: Transforming growth factor beta-1 proprotein (Mus musculus) (UniProt P04202); assay: Inhibition of TGF-beta1 in mouse Mlg cells assessed as reduction in Col1a1 mRNA expression level at 10 uM after 24 hrs by qRT-PCR method; assay type: cell-based; how it was run: as §1
[6] = target: Transforming growth factor beta-1 proprotein (Mus musculus) (UniProt P04202); assay: Inhibition of TGF-beta1 in mouse Mlg cells assessed as decrease in cell viability at 10 uM after 24 hrs by MTT assay; assay type: cell-based
How it was run: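 Mlg cells exposed to TGF-β1 (5 ng/mL) with or without compound at 10 µM for 24 h; DMSO-treated cells served as control. MTT added for 4 h, then DMSO, and absorbance read. Viability normalized to control as 100%. Triplicate.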

[7] = target: T1, Transforming growth factor beta-1 proprotein/Mothers against decapentaplegic homolog 3 (Mus musculus); assay: Inhibition of TGF-beta1/smad3 signaling pathway in mouse NIH/3T3 cells at 5 to 40 uM after 18 hrs by CAGA-luciferase reporter gene assay; assay type: cell-based
How it was run: (§2)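 CAGA12-luciferase NIH3T3 cells stimulated with TGF-β1 (5 ng/mL) in 0.1% FBS DMEM alongside compound at 5, 10, 20 and 40 µM for 18 h. Lysate luciferase read over the first 20 s. Triplicate.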

Mus musculus [8] = assay: In vivo inhibition of TGF-beta1/smad3 signaling pathway in bleomycin-induced pulmonary fibrosis in C57BL/6 mouse model assessed as decrease in Col1 level in lung tissue at 100 mg/kg, po qd administered from day 7 to 14 by immunohistochemical analysis; assay type: functional, organism-based
How it was run: (§3)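 Lungs from bleomycin-challenged C57BL/6 mice (2 U/kg intratracheal; 100 mg/kg daily, days 7-14) were paraffin-embedded and dewaxed. Citrate (0.01 M) microwave antigen retrieval, then 5% serum block. Primary antibodies overnight at 4 °C: α-SMA 1:200, collagen I 1:100, p-Smad3 1:50. Secondary antibody 1 h at room temperature, then hematoxylin counterstain and microscopy.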

Mus musculus [9] = assay: Antifibrotic activity in bleomycin-induced pulmonary fibrosis in C57BL/6 mouse model assessed as decrease in collagen content in lung at 100 mg/kg, po qd administered from day 7 to 14 by spectrophotometric method; assay type: functional, organism-based
How it was run: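 Bleomycin model as above: 2 U/kg intratracheal in male C57BL/6 mice, 100 mg/kg daily from day 7 to day 14. Right lungs collected at day 14, dried and acid-hydrolysed, filtered, and pH adjusted to 6.5-8.0. Hydroxyproline then measured by chloramine-T spectrophotometry.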

[10] = target: T1, Transforming growth factor beta-1 proprotein/Mothers against decapentaplegic homolog 3 (Mus musculus); assay: Inhibition of TGF-beta1/smad3 signaling pathway in mouse NIH/3T3 cell extract assessed as decrease in Smad3 phosphorylation at 10 uM after 30 mins by Western blot analysis; assay type: protein assay
[11] = target: T1, Transforming growth factor beta-1 proprotein/Mothers against decapentaplegic homolog 3 (Mus musculus); assay: Inhibition of TGF-beta1/smad3 signaling pathway in mouse NIH/3T3 cells at 40 uM after 18 hrs by CAGA-luciferase reporter gene assay; assay type: cell-based; how it was run: as §2
Mus musculus [12] = assay: In vivo inhibition of TGF-beta1/smad3 signaling pathway in bleomycin-induced pulmonary fibrosis in C57BL/6 mouse model assessed as decrease in smad3 phosphorylation level in lung tissue at 100 mg/kg, po qd administered from day 7 to 14 by immunohistochemical analysis; assay type: functional, organism-based; how it was run: as §3
Mus musculus [13] = assay: In vivo inhibition of TGF-beta1/smad3 signaling pathway in bleomycin-induced pulmonary fibrosis in C57BL/6 mouse model assessed as decrease in Col1 protein expression level in lung tissue at 100 mg/kg, po qd administered from day 7 to 14 by Western blot analysis; assay type: functional, organism-based
[14] = target: T1, Transforming growth factor beta-1 proprotein/Mothers against decapentaplegic homolog 3 (Mus musculus); assay: Inhibition of TGF-beta1/smad3 signaling pathway in mouse NIH/3T3 cells assessed as decrease in ECM production at 10 uM after 24 hrs; assay type: cell-based
Mus musculus [15] = assay: Antifibrotic activity in bleomycin-induced pulmonary fibrosis in C57BL/6 mouse model assessed as fibrotic area in lungs at 100 mg/kg, po qd administered from day 7 to 14 by hematoxylin-eosin staining based fluorescence microscopy; assay type: functional
How it was run: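 Male C57BL/6 mice (7-8 weeks, n=5/group) given intratracheal bleomycin 2 U/kg under chloral hydrate anaesthesia. Dosing at 100 mg/kg daily from day 7 to day 14, sacrifice at day 14. Left lungs formalin-fixed, paraffin-embedded, 5 µm sections HE-stained. Fibrosis ratio taken as fibrotic-region pixels over total lung pixels.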

Mus musculus [16] = assay: In vivo inhibition of TGF-beta1/smad3 signaling pathway in bleomycin-induced pulmonary fibrosis in C57BL/6 mouse model assessed as decrease in alpha-SMA level in lung tissue at 100 mg/kg, po qd administered from day 7 to 14 by immunohistochemical analysis; assay type: functional, organism-based; how it was run: as §3
[17] = target: T1, Transforming growth factor beta-1 proprotein/Mothers against decapentaplegic homolog 3 (Mus musculus); assay: Inhibition of TGF-beta1/smad3 signaling pathway in mouse NIH/3T3 cell extract assessed as decrease in alpha-SMA protein expression at 10 uM after 24 hrs by Western blot analysis

inhibition [1]: 27.8%
SMILES: C=C1C(=O)O[C@@H]2C[C@@]3(C)CC[C@@H](O[Si](C)(C)C(C)(C)C)C(=C)[C@@H]3C[C@H]12

inhibition [1]: 17.1%
SMILES: C=C1C(=O)O[C@@H]2C[C@@]3(C)CC[C@@H](OC(=O)[C@@H](NC(=O)OC(C)(C)C)C(C)C)[C@]4(CO4)[C@@H]3C[C@H]12

inhibition [1]: 2.24%
SMILES: C=C1C(=O)O[C@@H]2C[C@@]3(C)CCC(=O)C(=C)[C@@H]3C[C@H]12

inhibition [1]: 6.58%
SMILES: C=C1C(=O)O[C@@H]2C[C@@]3(C)CC[C@@H](OC(C)=O)C(=C)[C@@H]3C[C@H]12

inhibition [1]: 22%
SMILES: C=C1C(=O)O[C@@H]2C[C@@]3(C)CC[C@@H](OC(=O)[C@@H](NC(=O)OC(C)(C)C)C(C)C)C(=C)[C@@H]3C[C@H]12

inhibition [1]: 61.9%
inhibition [3]: Active
inhibition [4]: Active
inhibition [5]: Active
SMILES: C=C1C(=O)O[C@@H]2C[C@@]3(C)CC[C@@H](O)C(=C)[C@@H]3C[C@H]12
inhibition [6]: Active

inhibition [1]: 4.63%
SMILES: C=C1C(=O)O[C@@H]2C[C@@]3(C)CC[C@@H](OC(=O)C4CC4)C(=C)[C@@H]3C[C@H]12

The next lines start with the compound.

SMILES: C=C1C(=O)O[C@@H]2C[C@@]3(C)CC[C@@H](OC(=O)CP(=O)(OCC)OCC)[C@]4(CO4)[C@@H]3C[C@H]12
inhibition [1]: 3.67%

SMILES: C=C1C(=O)O[C@@H]2C[C@@]3(C)CC[C@@H](O)[C@]4(CO4)[C@@H]3C[C@H]12
inhibition [1]: 46%
inhibition [2]: Active
inhibition [3]: Active
inhibition [4]: Active
inhibition [5]: Active
inhibition [6]: Active

SMILES: C=C1C(=O)O[C@@H]2C[C@@]3(C)CC[C@@H](OC(=O)/C=C/CCC)[C@]4(CO4)[C@@H]3C[C@H]12
inhibition [1]: 13.5%

SMILES: C=C1C(=O)O[C@@H]2C[C@@]3(C)CC[C@@H](OC(=O)CCCCCCC)[C@]4(CO4)[C@@H]3C[C@H]12
inhibition [1]: -7.65%

SMILES: CN(C)C[C@@H]1C(=O)O[C@@H]2C[C@@]3(C)CC[C@@H](OC(=O)C4=CCCCC4)[C@]4(CO4)[C@@H]3C[C@H]12
inhibition [7]: Active

SMILES: C=C1C(=O)O[C@@H]2C[C@@]3(C)CC[C@@H](OC(=O)c4ccccc4)[C@]4(CO4)[C@@H]3C[C@H]12
inhibition [1]: 26.7%

SMILES: C=C1C(=O)O[C@@H]2C[C@@]3(C)CC[C@@H](OC(=O)/C=C/C(=O)OCC)[C@]4(CO4)[C@@H]3C[C@H]12
inhibition [1]: 71.3%
inhibition [4]: Active
inhibition [5]: Active
inhibition [6]: Active

SMILES: C=C1[C@H](O)CC[C@]2(C)C[C@H]3OC(=O)[C@@H](CN(C)C)[C@H]3C[C@@H]12
inhibition [7]: Active

SMILES: CCOC(=O)/C=C/C(=O)O[C@@H]1CC[C@]2(C)C[C@H]3OC(=O)[C@@H](CN(C)C)[C@H]3C[C@H]2[C@@]12CO2.O=C(O)/C=C/C(=O)O
inhibition (Mus musculus [8]): Active
Activity (Mus musculus [9]): Active
inhibition [10]: Active
inhibition [11]: Active
inhibition (Mus musculus [12]): Active
inhibition (Mus musculus [13]): Active
inhibition [14]: Active
Activity (Mus musculus [15]): 53.5%
inhibition (Mus musculus [16]): Active
inhibition [17]: Active

SMILES: C=C1C(=O)O[C@@H]2C[C@@]3(C)CC[C@@H](OC(=O)C4=CCCCC4)[C@]4(CO4)[C@@H]3C[C@H]12
inhibition [1]: 34.8%
inhibition [4]: inactive

SMILES: C#CCCCC(=O)O[C@@H]1CC[C@]2(C)C[C@H]3OC(=O)C(=C)[C@H]3C[C@H]2[C@@]12CO2
inhibition [1]: 6.65%

SMILES: C=C1C(=O)O[C@@H]2C[C@@]3(C)CCC[C@H](C)[C@@]34O[C@H]4[C@H]12
inhibition [1]: 77.7%
inhibition [2]: Active
inhibition [3]: Active
inhibition [4]: Active
inhibition [5]: Active
inhibition [6]: Active

SMILES: C=C1C(=O)O[C@@H]2C[C@@]3(C)CCC[C@]4(CO4)[C@@H]3C[C@H]12
inhibition [1]: 3.08%

SMILES: C=C1C(=O)O[C@@H]2C[C@@]3(C)CC[C@@H](OC(C)=O)[C@]4(CO4)[C@@H]3C[C@H]12
inhibition [1]: -2.36%
